An excerpt weighted towards active compounds, which were near 4.7% of everything screened.
RGS4 pot: potentiators or activators of RGS4; AID 463111; hit rate 0.92% among 310,000; HEK293 M3R/inducible RGS4, carbachol calcium flux Fluo4; stronger effect = lower value; B-score at 10 µM;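 active = B-score of the integrated calcium signal more than 4 SD below the library mean, with starting fluorescence not abnormally high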;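 note: negative B-score means reduced calcium response which marks RGS4 activation or potentiation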
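Material: Inducible-RGS4 HEK293 cells carrying M3 receptor; also added: carbachol at ECmax as muscarinic agonist stimulus; incubation: compound preincubation 20 min at room temperature before agonist; signal: Fluo4-AM (2 µM) calcium-flux fluorescence, kinetic read; measure: integrated calcium ratio converted to B score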
MrgX1 ag: human MrgX1 receptor agonism, primary screen; Q96LB2; MrgX1-HEK293 cells, Fluo-4 calcium fluorescence, agonist mode; stronger effect = higher value; B-score at 10 µM; hit rate 0.44% among 310,000; AID 588627;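 active = calcium response B-score plate-corrected fluorescence ratio at least 3 library SD, with starting fluorescence B-score inside 5 SD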
Target sequence (Q96LB2 whole entry, looked up): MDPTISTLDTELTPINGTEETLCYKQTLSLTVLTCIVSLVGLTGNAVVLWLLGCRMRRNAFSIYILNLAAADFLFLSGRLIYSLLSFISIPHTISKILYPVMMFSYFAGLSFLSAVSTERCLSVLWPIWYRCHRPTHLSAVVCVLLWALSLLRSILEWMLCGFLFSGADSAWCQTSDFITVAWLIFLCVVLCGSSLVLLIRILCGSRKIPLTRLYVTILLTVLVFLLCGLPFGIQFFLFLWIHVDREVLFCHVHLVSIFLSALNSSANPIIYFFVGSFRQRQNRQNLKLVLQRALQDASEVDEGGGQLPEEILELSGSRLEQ
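Material: HEK293 cells stably expressing human MrgX1 receptor | Quantity: 15,000 cells per well | Times: Cells plated overnight, dye loaded 0.5 h 37 °C, 0.5 h room temperature | Measured by: Kinetic Fluo-4 NW fluorescence of intracellular calcium | Control set: Positive and negative controls per plate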
MrgX1 antag: antagonists of human MrgX1 receptor | MRGX1-HEK293 calcium flux, Fluo-4, BAM8-22 antagonism; stronger effect = lower value | B-score at 10 µM | hit rate 1.3% among 310,000 | Q96LB2;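 active = calcium-response B-score plate-corrected more than 3 library SD below zero, starting fluorescence within 5 deviations, no agonist response on first addition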;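 note: peak minus trough fluorescence over baseline after final BAM8-22 challenge near maximal dose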
RGS4 block: inhibitors of human RGS4; P49798; B-score at 10 µM; HEK293 M3R/RGS4 inducible, Fluo-4 calcium flux; stronger effect = higher value; triggered by carbachol at its EC20; hit rate 0.45% among 310,000;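 active = B-score, a plate-corrected calcium signal, over three deviations above library mean, with baseline fluorescence within five deviations of library mean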;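 note: RGS4 expression induced by doxycycline in cells with stable M3 receptor; B-score is computed from the integrated fluorescence ratio over baseline after carbachol; higher B-score means a larger calcium signal and so more RGS4 inhibition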
Cl transport mod: modulates chloride dependent transport by human KCC2 | B-score of Tl+ flux slope (higher = more flux/activation; lower = inhibition) at 10 µM | Q9H2X9 | AID 1456 | hit rate 2.2% among 190,000 | KCC2 cells, thallium flux FluoZin-2 fluorescence;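 active = thallium flux slope and its plate-corrected score both differing from the plate sample mean at a set confidence after two filtering rounds, in either direction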;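 note: slope of fluorescence scaled to starting intensity during 10 to 20 s after thallium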
MrgX1 allo act: allosterically activates human MrgX1 receptor signaling; MrgX1-HEK293, Fluo-4 calcium flux, FDSS; stronger effect = higher value; Q96LB2; AID 588675; B-score at 10 µM; hit rate 0.63% among 310,000;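 active = plate-corrected calcium response at least 3 library SD above typical, normal starting fluorescence, not activating the receptor alone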;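 note: compound read alongside a low EC10 to EC30 dose of BAM8-22 agonist; peak minus trough fluorescence over baseline measured at the second addition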
* = called active by the depositor; i = inactive; nt = no result given.

SMILES | RGS4 pot | MrgX1 ag | MrgX1 antag | RGS4 block | Cl transport mod | MrgX1 allo act
OC1CCC(NC(=S)Nc2ccc(SC(F)F)cc2)CC1 (centres undefined) | i | i | i | i | -0.0046 | i
Cc1cc(C)c2nc(NC(=O)c3cc(C)on3)sc2c1 | i | i | i | i | 39* | i
COc1ccc(CN(CCC(c2ccccc2)c2ccc(OC(C)C)cc2)C(=O)CCl)cc1OC (centres undefined) | -7.1* | i | i | i | -0.064 | 10*
Cc1nc(NC(=O)CSc2nnc(-c3ccccc3)c(-c3ccccc3)n2)c(Cl)cc1Cl | -7.2* | i | i | i | -0.95 | i
CCCCOC(=S)NC(=O)c1sc2ccccc2c1Cl | i | i | i | i | 47* | i
COc1ccc(/C=C2\N=C(SC)NC2=O)cc1 | i | i | i | i | 16* | i
Cc1ccc2nc3n(c(=O)c2c1)CCCCC3 | i | i | i | i | -0.93 | i
COc1ccc(N2CCN(C(=O)c3ccc4c(c3)NC(=O)C(CSCc3cccc(F)c3)N4)CC2)cc1 (centres undefined) | i | 36* | i | i | nt | i
C=C(C)COc1ccc(-c2ncnc(C(F)(F)F)c2-c2ccc(OC)cc2)c(O)c1 | -7.1* | i | i | i | nt | i
O=[N+]([O-])c1cc([N+](=O)[O-])c(N2CCOCC2)cc1NCc1ccccc1 | i | i | -9.6* | i | nt | i
COc1ccc(S(=O)(=O)NCC2CCCN(CC(C)(C)C)C2)cc1 (centres undefined) | i | i | i | i | 1.4 | i
CC(C)NC(=S)N=Nc1c(O)[nH]c2ccc([N+](=O)[O-])cc12 | i | i | i | i | 2 | i
CCCCOC(=O)c1ccc(NC(=O)Nc2ccc(OC)c(OC)c2)cc1 | -7* | i | i | i | 0.29 | i
CCc1ccc(OCC(=O)NNC(=O)c2cc3ccccc3o2)cc1 | i | i | i | i | 1.9 | i
CN(C)CCCn1c(=S)[nH]c2ccccc2c1=O | i | i | i | i | 0.53 | i
CCC(C)Nc1nc(OCC(F)(F)F)nc(OCC(F)(F)F)n1 (centres undefined) | i | i | i | i | -1.6 | i
CCC(NC(C)C)C(O)c1ccc(O)c(O)c1 (centres undefined) | i | 27* | i | i | -1 | i
CCCn1c(=O)c2ccccc2n2c(SCC(=O)N3CCc4ccccc4C3)nnc12 | i | i | i | i | -4.1* | i
CCOC(=O)C1(Cc2cccc(OC)c2)CCCN(C(=O)c2cc(C)on2)C1 (centres undefined) | i | i | i | i | nt | i
Fc1ccccc1-c1nc(NCc2ccco2)c2ccccc2n1 | i | i | i | i | -0.083 | i
COc1ccc(OC(C)C(=O)NC2CCCCCCC2)cc1 (centres undefined) | i | i | i | i | nt | i
CCCc1nc(SCC(=O)N2CCC(Cc3ccccc3)CC2)c2c(=O)n(C)c(=O)n(C)c2n1 | -7.3* | i | i | i | -2 | i
CC(C)c1ccc(/C=C/C(=O)Nc2ccc(CN3CCOCC3)cc2)cc1 | -8.2* | i | i | i | -1.7 | i
CCc1ccc(NC(=O)C/C(C)=N/NC(=O)COc2ccccc2C)cc1 | i | i | i | i | nt | i
CCNC(=S)N/N=C(\C)c1ccc(Cl)s1 | -7.1* | i | i | i | 19* | i
O=[N+]([O-])c1ccccc1CNc1ccc(F)c(Cl)c1 | i | i | i | i | -0.0027 | i
Nc1nc(-c2ccccc2)c(-c2ccc([N+](=O)[O-])cc2)s1 | i | i | -5.1* | i | 1.3 | i
